Bioassay records: PubChem, several laboratories
RBBP9 inh – inhibitors of human serine hydrolase RBBP9 | O75884 | recombinant RBBP9, FP-Rh probe fluorescence polarization | inhibition, % at 7.94 µM | 220,000 tested, 0.2% active | AID 1515;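 active means inhibition above the campaign mean of all tested compounds plus 3 SD, cut at about 14% in these data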;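 further: plate controls were DMSO wells with RBBP9 for no effect and wells lacking RBBP9 protein for full effect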
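system = RBBP9 protein | input = RBBP9 at 2.5 µM in dispensed solution, before mixing | measured by = fluorescence polarization (mP), excitation 525 nm, emission 598 nm | incubation = enzyme-compound preincubation 30 min, then probe labeling 45 min, 25 °C | buffer or medium = Tris-NaCl-Pluronic buffer, pH 8.0 | compound = single dose 7.94 µM | also added = FP-Rh probe, 375 nM dispensing solution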
TNF necrop inh – TNF-alpha cell death inhibition in Jurkat FADD-/- cells; activation (protection from cell death), % at 10 µM; AID 463075; 220,000 tested, 0.068% active; Jurkat FADD-/- TNF necroptosis rescue, ATP luminescence, 24 h; 0 = TNF only, 100 = no-TNF cells;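 active means activation, meaning protection from cell death, of at least 50% relative to plate controls; inactive means activation below 50%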;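 further: necroptosis triggered by 40 ng/mL TNF-alpha added together with compound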
M18AAP inhibitor – blocks P. falciparum M18 aspartyl aminopeptidase | recombinant PfM18AAP, H-Glu-NHMec fluorogenic cleavage | inhibition, % at 7.35 µM | 290,000 tested, 1.2% active;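 active means inhibition above the campaign mean inhibition over all tested compounds plus 3 SD, cut at about 28% in these data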;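 further: 0% = plate median of test compound wells and 100% = 2 mM ZnCl2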
Wee1 stabilizer – inhibitors of human Wee1 degradation | HeLa Luc-Wee1K328M stability, luciferase luminescence; 100% = proteasome inhibitor MG132 effect | reporter increase, % at 5 µM | 220,000 tested, 1.2% active;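 active means activation above the mean of all tested compounds plus 3 SD, set per screening run, cut at about 8.8% in these data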;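 further: cells exposed to compound for 20 h before luminescence read; 0% = DMSO alone and 100% = MG132 at 30 µM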
p97 ATPase inh – blocks human p97 ATPase activity. P55072. recombinant p97 ATPase, Kinase-Glo ATP luminescence, 3 h. inhibition, % at 8 µM. 220,000 tested, 0.42% active. AID 1481; in the data active means inhibition above about 15%;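 further: 0% = DMSO vehicle and 100% = wells lacking enzyme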
L929 necroptosis – blocks zVAD induced death of L929 cells; viability rescue, % at 10 µM; L929 zVAD necroptosis rescue, ATP luminescence, 24 h; with zVAD 60 µM; AID 1377; 220,000 tested, 0.38% active;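 active means activation, scaled between plate controls, above about 75%, limit read from the data; inactive means activation under that limit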;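 further: 0% = zVAD with DMSO and 100% = DMSO alone without zVAD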
An asterisk follows results filed as active. Hits are enriched below; roughly 2.7% of the tested compounds scored in any of these assays.

Results for Cc1ccc(C(C[N+](=O)[O-])c2c(C)[nH]n(-c3ccccc3)c2=O)cc1 (centres undefined) ?
RBBP9 inh: -3.6; TNF necrop inh: -8.4; M18AAP inhibitor: 24.7; Wee1 stabilizer: 2.1; p97 ATPase inh: 1.6; L929 necroptosis: 0.1

What do the screens show for `COc1ccccc1-c1cc(C(=O)N2CCCc3ccccc32)no1`?
RBBP9 inh: -1.7; TNF necrop inh: 2.1; M18AAP inhibitor: 0.8; Wee1 stabilizer: 9.8*; p97 ATPase inh: -0.2; L929 necroptosis: 0.9

What do the screens show for `O=[N+]([O-])c1cccc(P(=O)(O)c2cccc([N+](=O)[O-])c2)c1`?
RBBP9 inh: -2.3; TNF necrop inh: 2.0; M18AAP inhibitor: -0.2; Wee1 stabilizer: 24.8*; p97 ATPase inh: 7.1; L929 necroptosis: -0.6

How did NC(=O)CCCc1nc(-c2ccccc2Cl)no1 do in these assays?
RBBP9 inh: -2.5; TNF necrop inh: -1.2; M18AAP inhibitor: -5.6; Wee1 stabilizer: 10.3*; p97 ATPase inh: 2.2; L929 necroptosis: 0.2

How did O=[N+]([O-])c1ccc2c(c1)C(O)n1nc(-c3ccc(Cl)cc3Cl)nc1S2 (centres undefined) do in these assays?
RBBP9 inh: -12.5; TNF necrop inh: -1.0; M18AAP inhibitor: -6.0; Wee1 stabilizer: 12.8*; p97 ATPase inh: -7.1; L929 necroptosis: -0.3

What do the screens show for `O=C(NCc1ccco1)c1cccnc1-c1nc2ccccc2s1`?
RBBP9 inh: -10.7; TNF necrop inh: -4.9; M18AAP inhibitor: 30.9*; Wee1 stabilizer: 0.0; p97 ATPase inh: 1.0; L929 necroptosis: -0.1

What do the screens show for `CCn1c(SCC(=O)NC(=O)NCc2ccco2)nc2sc(C)c(C)c2c1=O`?
RBBP9 inh: -7.4; TNF necrop inh: -3.2; M18AAP inhibitor: 13.4; Wee1 stabilizer: 9.8*; p97 ATPase inh: 0.5; L929 necroptosis: -0.3

How did O=C(NNC(=S)Nc1ccc(Br)cc1Cl)c1ccncc1 do in these assays?
RBBP9 inh: -1.1; TNF necrop inh: -8.6; M18AAP inhibitor: 2.3; Wee1 stabilizer: -1.1; p97 ATPase inh: 1.7; L929 necroptosis: -1.9

What do the screens show for `CCOc1ccc(/C=N/N2C(C)CCCC2C)cc1OC` (centres undefined)?
M18AAP inhibitor: 8.3

Results for COC(=O)c1ccccc1NC(=O)COc1ccccc1 ?
RBBP9 inh: 0.7; TNF necrop inh: 0.3; M18AAP inhibitor: 5.3; Wee1 stabilizer: 13.0*; p97 ATPase inh: -0.9; L929 necroptosis: -0.3

How did O=C(CSc1ccc2nnc(-c3ccccn3)n2n1)Nc1ccc(F)cc1F do in these assays?
M18AAP inhibitor: 0.8

What do the screens show for `C/C(=C\c1ccccc1)C(=O)Nc1nc2ccc([N+](=O)[O-])cc2s1`?
RBBP9 inh: 0.9; TNF necrop inh: 2.2; M18AAP inhibitor: 1.2; Wee1 stabilizer: -1.3; p97 ATPase inh: 1.6; L929 necroptosis: 1.1

How did CCCCNC(=O)Nc1ncn[nH]1 do in these assays?
RBBP9 inh: -2.6; TNF necrop inh: -0.4; M18AAP inhibitor: 29.0*; Wee1 stabilizer: 0.3; p97 ATPase inh: 6.1; L929 necroptosis: 0.1

Results for O=C(CSc1nc2ccccc2c(=O)[nH]1)c1ccc(O)cc1O ?
RBBP9 inh: -6.1; TNF necrop inh: -1.8; M18AAP inhibitor: 1.3; Wee1 stabilizer: -2.5; p97 ATPase inh: 4.9; L929 necroptosis: 1.4

How did S=c1nccc(-c2ccc(Cl)cc2)[nH]1 do in these assays?
RBBP9 inh: -1.0; TNF necrop inh: -6.5; M18AAP inhibitor: 1.4; Wee1 stabilizer: -1.5; p97 ATPase inh: 7.2; L929 necroptosis: -0.3

What do the screens show for `Cc1cc(-c2nnc(SCC(=O)Nc3nc(-c4ccccc4)cs3)o2)no1`?
RBBP9 inh: -4.7; TNF necrop inh: -5.8; M18AAP inhibitor: 30.2*; Wee1 stabilizer: 3.6; p97 ATPase inh: 4.8; L929 necroptosis: -0.1

Results for COc1cccc(NC(=O)c2cc(-c3cccnc3)nc3c(Cl)cccc23)c1 ?
RBBP9 inh: -6.2; TNF necrop inh: -6.7; M18AAP inhibitor: 5.2; Wee1 stabilizer: 1.4; p97 ATPase inh: 5.3; L929 necroptosis: 83.8*

Results for CCCNC(=O)C1(S(=O)(=O)c2ccccc2)CC=CC1 ?
M18AAP inhibitor: 0.1
